We go through eleven compounds from ChEMBL document CHEMBL1136463, “The relationship between physicochemical properties, in vitro activity and pharmacokinetic profiles of analogues of diamine-containing efflux pump inhibitors” (Bioorg Med Chem Lett, 2003).

The structures appear in SMILES notation. Some results are limits rather than exact numbers.

One data set relates to Pseudomonas aeruginosa. The experiment in a line: Minimum potentiation concentration required to reduce (potentiate) the activity of antibacterial drug-levofloxacin for Pseudomonas aeruginosa by n-fold in the absence of horse serum. The format is functional.
Data set [1] in a line: Ionization constant (pKa2) of compound was determined. The settings on record: read-out: pKa2. The data set is classed as physicochemical.
A short description of data set [2]: Ionization constant (pKa1) of compound was determined. The data set is classed as physicochemical. To be noted: read-out: pKa1.
For data set [3], the system named is Rattus norvegicus. The experiment in a line: Area under curve (AUC) at a dose 1 mg/kg was determined in rat kidney. The settings on record: in vivo. The data set is classed as ADME, organism-based. Also noted: dose 1 mg/kg. The procedure, abridged:
(§1)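 Male Sprague–Dawley rats with femoral and jugular venous catheters (5 rats), dosed alone or in cassettes of up to five compounds by 2 h constant-rate femoral vein infusion at 1 to 10 mg/kg. One rat killed at 0.25, 2, 8, 16 and 24 h after infusion start. Liver, kidney and lung homogenates assayed by HPLC/MS/MS. Tissue AUC0–24 h normalized to 1 mg/kg.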

A short description of data set [4]: T1/2 (half life) of compound after 2 hr iv infusion of 8.4 mg/kg in three rat. The format is ADME, organism-based. Further details: dose 8.4 mg/kg, route intravenous. To be noted: in vivo.
A short description of data set [5]: Steady state volume distribution (Vss) of compound after 2 hr iv infusion of 8.4 mg/kg in three rat. The format is ADME, organism-based. Also noted: dose 8.4 mg/kg, route intravenous. The settings on record: in vivo, read-out: Vss.
Data set [6] is described as follows: Clearance (Cl) of compound after 2 h iv infusion of 8.4 mg/kg in three rat. The settings on record: in vivo. The format is ADME, organism-based. Also noted: dose 8.4 mg/kg, route intravenous.
The nature of data set [7]: Partition coefficient (logD). The format is physicochemical. The settings on record: octanol/water.
For data set [8], the system named is Rattus norvegicus. The experiment in a line: Area under curve (AUC) at a dose 1 mg/kg was determined in rat lung. Further details: dose 1 mg/kg. The format is ADME, organism-based. The settings on record: in vivo. The procedure, abridged: as §1
For data set [9], the system named is Rattus norvegicus. The experiment in a line: Area under curve (AUC) at a dose 1 mg/kg was determined in rat liver. Further details: dose 1 mg/kg. The settings on record: in vivo. The format is ADME, organism-based. The procedure, abridged: as §1
The nature of data set [10]: Partition coefficient (logP). The format is physicochemical. To be noted: octanol/water.

Take `NCC(=O)N1CCNCC1C(=O)N[C@H](CCc1ccccc1)C(=O)Nc1cnc2ccccc2c1` (stereo partly drawn): in the data set on Pseudomonas aeruginosa, the MPC was found to be 20 µg/mL. The pKa in [1] was 6.3; in data set [2] it was 8.2.

A word on the half-life: it is the time needed for the level to fall by half in the phase considered. Read a low half-life as fast loss. As usually defined, the clearance is a measure of how efficiently the substance is removed, as volume per time. A higher clearance goes with a high capacity for elimination. The term logD denotes lipophilicity at a set pH, counting ionised and neutral species. Read a low logD as a more hydrophilic compound. Usually logP stands for a log measure of how a compound divides between an organic and an aqueous phase. A lower logP goes with a more hydrophilic compound. For the compound `NC[C@@H]1CN[C@@H](C(=O)N[C@H](CCc2ccccc2)C(=O)Nc2ccc3ncccc3c2)C1`, the AUC in the data set with Rattus norvegicus [3] amounted to 56 mg·h/kg; with Rattus norvegicus [8], 15 mg·h/kg; in the data set with Rattus norvegicus [9] it was 22 mg·h/kg. Besides, in data set [4], the half-life was 43.8 min. The Vd in data set [5] worked out at 0.5 L/kg. In the data set on Pseudomonas aeruginosa, the MPC was 10 µg/mL. Also, the clearance in data set [6] was 26.7 mL/min/kg. In data set [7], the logD was determined as 0.5. Further, the pKa is 6.9 in data set [1] and 9.6 in [2]. The compound also came in with a logP in data set [10] of 2.3.

`N[C@@H]1CN[C@@H](CC(=O)N[C@H](CCc2ccccc2)C(=O)Nc2cnc3ccccc3c2)C1`: the MPC in the data set with Pseudomonas aeruginosa came to 5 µg/mL. The values for the pKa in [1] and in data set [2] were 6.3 and 9.3, respectively.

In the case of `N[C@@H]1CN[C@@H](C(=O)N[C@H](CCc2ccccc2)C(=O)Nc2cnc3ccccc3c2)C1`, the AUC worked out at 25 mg·h/kg in the data set on Rattus norvegicus [3], 14 mg·h/kg in the data set with Rattus norvegicus [8] and 13 mg·h/kg in the data set with Rattus norvegicus [9]. For the same compound, the MPC with Pseudomonas aeruginosa is >40 µg/mL. Further, the logD in [7] came out at 1.1. The pKa in data set [1] is 5.2; in data set [2] it was 8.8. The compound further displayed a logP in data set [10] of 2.3.

Regarding `NCC(=O)N1C[C@@H](N)C[C@@H]1C(=O)N[C@H](CCc1ccccc1)C(=O)Nc1cnc2ccccc2c1`, the AUC stood at 79 mg·h/kg in the data set with Rattus norvegicus [3], 3 mg·h/kg with Rattus norvegicus [8] and 20 mg·h/kg in the data set on Rattus norvegicus [9]. Besides, in the data set with Pseudomonas aeruginosa, the MPC came to 10 µg/mL. This compound yielded a logD in [7] of 0.9. Further, the pKa in data set [1] turned out to be 7.1; in data set [2], 8.1. For the same compound, the logP in data set [10] stood at 1.8.

Consider `NCC(=O)N1CCNC(C(=O)N[C@H](CCc2ccccc2)C(=O)Nc2cnc3ccccc3c2)C1` (stereo partly drawn), for which the MPC in the data set on Pseudomonas aeruginosa is >40 µg/mL. The results for the pKa in data set [1] and in data set [2] were 5.4 and 8.5, respectively.

As to `NC[C@@H]1CN[C@@H](C(=O)N[C@H](CCc2ccccc2)C(=O)Nc2cnc3ccccc3c2)C1`, the MPC in the data set on Pseudomonas aeruginosa was found to be 5 µg/mL. Moreover, the values for the pKa in data set [1] and in [2] were 6.8 and 9.6, respectively.

In the case of `Cc1cc2nc([C@@H](CCc3ccccc3)NC(=O)[C@H]3C[C@H](N)CN3C(=O)CN)[nH]c2cc1C`, the figures for the AUC in the data set with Rattus norvegicus [3], in the data set with Rattus norvegicus [8] and in the data set on Rattus norvegicus [9] were 133 mg·h/kg, 5 mg·h/kg and 176 mg·h/kg, respectively. In the data set on Pseudomonas aeruginosa, the MPC came out at 5 µg/mL. In addition, the logD in data set [7] was 1.9. Besides, the logP in data set [10] came out at 2.8.

On to `NCC(=O)N1C[C@@H](N)C[C@@H]1C(=O)N[C@H](CCc1ccccc1)C(=O)Nc1ccc2ncccc2c1`, for which the AUC in the data set on Rattus norvegicus [3] came to 96 mg·h/kg; in the data set with Rattus norvegicus [8], 4 mg·h/kg; in the data set on Rattus norvegicus [9], 12 mg·h/kg. The MPC with Pseudomonas aeruginosa was 20 µg/mL. The compound further showed a logD in [7] of 0.5. For the same compound, the pKa in data set [1] was 7.2; in data set [2], 8.2. In data set [10], this compound showed a logP of 1.4.

As for `C[C@@H](N)C(=O)N[C@H](CCc1ccccc1)C(=O)Nc1cnc2ccccc2c1`, the AUC in the data set on Rattus norvegicus [3] came out at 8.5 mg·h/kg; in the data set with Rattus norvegicus [9], 5.5 mg·h/kg.

Consider `NCC(=O)N1C[C@@H](CN)C[C@@H]1C(=O)N[C@H](CCc1ccccc1)C(=O)Nc1ccc2ncccc2c1`, for which the AUC with Rattus norvegicus [3] came out at 100 mg·h/kg; with Rattus norvegicus [8] it was 4 mg·h/kg; in the data set on Rattus norvegicus [9], 26 mg·h/kg. Further, in the data set with Pseudomonas aeruginosa, the MPC was 10 µg/mL. Moreover, the logD in [7] was -0.5. For the same compound, the pKa stood at 7.7 in data set [1] and 9 in data set [2]. Moreover, the logP in [10] came to 1.2.
